Assay results: ChEMBL document CHEMBL5653630, “Activation of the p53-MDM4 regulatory axis defines the anti-tumour response to PRMT5 inhibition through its role in regulating cellular splicing” (Sci Rep, 2018)
The source made the active and inactive calls. No cut-off for these calls is given here.

Key:
MINO = assay: Induction of cell cycle arrest in human MINO cells assessed as increase in 2n cell population measured upto 5000 nM measured for 3 days by propidium iodide staining based flow cytometric analysis; format: functional; conditions: time 3.0 day
Z-138 [1] = assay: Induction of apoptosis in human Z138 cells assessed as dead cells incubated for 6 days by annexin-V/FITC propidium iodide staining based flow cytometry analysis; format: functional, cell-based; conditions: dose 200.0 nM, time 6.0 day
Z-138 [2] = assay: Antitumor activity against human Z138 cells xenografted in mouse assessed as reduction in tumor volume at 200 mg/kg, po qd pretreated for 21 days followed by treatment holiday for 10 days and further compound treatment for 2 weeks starting from day 32 followed by 1 week treatment holiday; format: functional, organism-based; conditions: time 52.0 day
Z-138 [3] = assay: In vivo inhibition of PRMT5 in human Z138 cells xenografted in mouse assessed as increase in p53 level at 100 mg/kg, po BID measured for 7 days by immunohistochemical analysis; format: functional, organism-based; conditions: time 7.0 day
[4] = Antiproliferative activity against human CML-T1 cells assessed as cell growth inhibition incubated for 10 days; format: functional; conditions: CML-T1, 240 h, time 10 day
Summary of the method: (§1)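 Cells kept in RPMI-1640 with 10% FBS, 2 mM L-alanyl-L-glutamine and 1 mM Na pyruvate (or a special medium) at 37°C, 5% CO2. Compound added 24 h after seeding, 10 concentrations in 3.16-fold dilution, 0.1% DMSO final. Medium replaced and cells re-dosed at 168 h; 240 h incubation. Nuclei fixed, dye-stained and imaged. gIC50 = growth midway between untreated and time-zero cell counts, from a 4-parameter fit.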

COLO 201 = assay: Antiproliferative activity against human COLO201 cells assessed as cell growth inhibition incubated for 10 days; format: functional; conditions: COLO 201, 240 h, time 10 day; summary of the method: as §1
SW48 = assay: Antiproliferative activity against human SW48 cells assessed as cell growth inhibition incubated for 10 days; format: functional; conditions: SW48, 240 h, time 10 day
SW-620 = assay: Antiproliferative activity against human SW620 cells assessed as cell growth inhibition incubated for 10 days; format: functional; conditions: SW-620, 240 h, time 10 day
SNU1 = assay: Antiproliferative activity against human SNU1 cells assessed as cell growth inhibition incubated for 10 days; format: functional; conditions: SNU1, 240 h, time 10 day
CAL-27 = assay: Antiproliferative activity against human CAL-27 cells assessed as cell growth inhibition incubated for 10 days; format: functional; conditions: CAL-27, 240 h, time 10 day; summary of the method: as §1
MHH-PREB-1 = assay: Antiproliferative activity against human MHH-PREB-1 cells assessed as cell growth inhibition incubated for 10 days; format: functional; conditions: MHH-PREB-1, 240 h, time 10 day
NCI-H460 = assay: Antiproliferative activity against human NCI-H460 cells assessed as cell growth inhibition incubated for 10 days; format: functional; conditions: NCI-H460, 240 h, time 10 day
COR-L23 = assay: Antiproliferative activity against human COR-L23 cells assessed as cell growth inhibition incubated for 10 days; format: functional; conditions: COR-L23, 240 h, time 10 day
Summary of the method: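 Outsourced panel run in 384-well plates. Cells were grown in RPMI-1640/10% FBS or a special medium at 37°C, 5% CO2. Compound was added 24 h after seeding as a 10-point, 3.16-fold series in 0.1% DMSO. Medium was refreshed and cells re-dosed at 168 h, with a time-zero plate kept. At 240 h cells were fixed, nuclei stained and imaged. gIC50 is growth midway between untreated and time zero, from a 4-parameter fit.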

PANC-1 = assay: Antiproliferative activity against human PANC-1 cells assessed as cell growth inhibition incubated for 10 days; format: functional; conditions: PANC-1, 240 h, time 10 day
J-RT3-T3-5 = assay: Antiproliferative activity against human J-RT3-T3-5 cells assessed as cell growth inhibition incubated for 10 days; format: functional; conditions: J-RT3-T3-5, 240 h, time 10 day
Summary of the method: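 Eurofins-panel 10-day assay in 384-well plates. Cells grown in RPMI-1640 with 10% FBS, 2 mM L-alanyl-L-glutamine and 1mM Na pyruvate, or a special medium, at 37°C in 5% CO₂. Compound added 24 h after seeding, 10-point 3.16-fold series in 0.1% DMSO. Medium replaced and compound re-dosed at 168 h. Nuclei fixed and stained after 240 h, then imaged to give a relative cell count. gIC50 is the concentration giving growth midway between untreated and time-zero counts, from a 4-parameter fit.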

[5] = Antiproliferative activity against human SW579 cells assessed as cell growth inhibition incubated for 10 days; format: functional; conditions: SW579, 240 h, time 10 day
SW 954 = assay: Antiproliferative activity against human SW 954 cells assessed as cell growth inhibition incubated for 10 days; format: functional; conditions: SW 954, 240 h, time 10 day
[6] = biological target: Protein arginine N-methyltransferase 5 (Homo sapiens) (UniProt O14744); assay: Inhibition of PRMT5 in human Z138 cells expressing EGFP at 1 to 100000 nM incubated for 3 to 6 days; format: cell-based; conditions: dose 1-100000 nM, time 3-6 day
RCK8 = assay: Antiproliferative activity against human RCK8 cells assessed as reduction in cell viability; format: functional, cell-based

Sequence of Protein arginine N-methyltransferase 5 (Homo sapiens) (O14744 whole entry): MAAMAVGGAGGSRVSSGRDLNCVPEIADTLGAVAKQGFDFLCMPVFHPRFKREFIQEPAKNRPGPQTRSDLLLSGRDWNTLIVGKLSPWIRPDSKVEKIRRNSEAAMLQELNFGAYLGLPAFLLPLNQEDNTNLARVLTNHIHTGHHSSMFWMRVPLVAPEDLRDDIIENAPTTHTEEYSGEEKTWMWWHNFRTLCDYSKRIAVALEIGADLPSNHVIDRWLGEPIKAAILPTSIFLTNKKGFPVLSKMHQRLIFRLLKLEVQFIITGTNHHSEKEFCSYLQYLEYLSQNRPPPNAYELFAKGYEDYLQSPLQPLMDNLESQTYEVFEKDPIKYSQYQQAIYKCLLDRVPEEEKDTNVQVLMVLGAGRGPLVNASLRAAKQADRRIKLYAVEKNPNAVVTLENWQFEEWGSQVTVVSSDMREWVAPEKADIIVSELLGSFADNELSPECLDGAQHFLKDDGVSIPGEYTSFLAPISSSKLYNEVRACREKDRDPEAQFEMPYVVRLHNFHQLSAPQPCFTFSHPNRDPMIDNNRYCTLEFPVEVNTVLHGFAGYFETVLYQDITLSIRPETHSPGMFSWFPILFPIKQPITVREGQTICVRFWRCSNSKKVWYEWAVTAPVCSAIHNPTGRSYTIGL

| Structure (SMILES) | Activity (MINO) | Activity (Z-138 [1]) | Activity (Z-138 [2]) | inhibition (Z-138 [3]) | GI50 [4] | GI50 (COLO 201) | GI50 (SW48) | GI50 (SW-620) | GI50 (SNU1) | GI50 (CAL-27) | GI50 (MHH-PREB-1) | GI50 (NCI-H460) | GI50 (COR-L23) | GI50 (PANC-1) | GI50 (J-RT3-T3-5) | GI50 [5] | GI50 (SW 954) | inhibition [6] | Activity (RCK8) |
| --- | --- | --- | --- | --- | --- | --- | --- | --- | --- | --- | --- | --- | --- | --- | --- | --- | --- | --- | --- |
| CC(=O)N1CCC(Nc2cc(C(=O)NC[C@H](O)CN3CCc4ccccc4C3)ncn2)CC1 [PEMRAMETOSTAT] | inactive | Dose-Dependent Effect | Active | Active | – | – | – | – | – | – | – | – | – | – | – | – | – | – | – |
| O=C(NC[C@H](O)CN1CCc2ccccc2C1)c1ccnc(NC2CCC2)c1 | – | – | – | – | 16.1 nM | 49.6 nM | 10000 nM | 5640 nM | 1040 nM | 103 nM | 10000 nM | 224 nM | 147 nM | 165 nM | 43.2 nM | 83.3 nM | 10000 nM | inactive | Active |
